# Reference: ChEMBL document CHEMBL3243965, “Potential antiinflammatory compounds. 1. Antiinflammatory phenylpiperidine derivatives” (J Med Chem, 1979)
# The source made the active and inactive calls. The calls are words filed in the database; no cut-off is given here.
# How the values were obtained:
# [1] = system: Rattus norvegicus; test: Antiinflammatory activity in Wistar rat assessed as inhibition of carrageenan-induced paw swelling at 2 x 100 mg/kg, po administered 0.5 to 3 hrs prior to carrageenan challenge measured after 2.5 hrs by plethysmographic analysis relative to control; format: functional; conditions: for inhibition in vivo at 100 mg/kg: Rattus norvegicus, Wistar
# Procedure, shortened: (§1)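 Female Wistar rats (in-house bred, 140–170 g; groups of four) were dosed orally twice, 3 and 0.5 h before a plantar injection of 0.1 mL 1% carrageenan in 0.9% saline into the right hind foot. Both feet were measured by mercury-displacement plethysmography 2.5 h later, and the right-minus-left difference was taken. Group mean % inhibition was calculated against ten concurrent saline-dosed controls, with significance at p < 0.02.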
# [2] = Toxicity in po dosed mouse; format: organism-based; conditions: in vivo
# [3] = system: Rattus norvegicus; test: Antiinflammatory activity in Wistar rat assessed as inhibition of carrageenan-induced paw swelling at 2 x 50 mg/kg, po administered 0.5 to 3 hrs prior to carrageenan challenge measured after 2.5 hrs by plethysmographic analysis relative to control; format: functional; procedure, shortened: as §1
# [4] = system: Rattus norvegicus; test: Antiinflammatory activity in Wistar rat assessed as inhibition of carrageenan-induced paw swelling at 100 mg/kg, po administered 0.5 to 3 hrs prior to carrageenan challenge measured after 2.5 hrs by plethysmographic analysis relative to control; format: functional
# Procedure, shortened: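 Groups of four female Wistar rats (140–170 g) were dosed orally twice (2 × 50 or 2 × 100 mg/kg), at 3 and 0.5 h before plantar injection of 0.1 mL 1% carrageenan in 0.9% saline into the right hind foot. Right minus left foot volume was read by mercury-displacement plethysmograph at 2.5 h. Mean group swelling was expressed as % inhibition versus ten concurrent saline-dosed controls; significance p < 0.02.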
# [5] = system: Canis familiaris; test: Toxicity in dog at 150 mg/kg; format: organism-based, Canis lupus familiaris; design: dose 150 mg/kg; conditions: in vivo
Structure (SMILES),LD50 [2] [mg/kg],inhibition in vivo at 100 mg/kg [1] [%],inhibition in vivo at 50 mg/kg [3] [%],also measured
Cl.NCCc1ccc(N2CCCCC2)cc1,1200,,,inhibition in vivo at 100 mg/kg ([1]; po): 55%
NCC(C(=O)O)c1ccc(N2CCCCC2)cc1 (stereo unspecified),> 1600,40,,
CC(N)Cc1ccc(N2CCCCC2)cc1.O=C(O)CCC(=O)O (stereo unspecified),600,,33,
CC(CO)c1ccc(N2CCCCC2)cc1 (stereo unspecified),1600,71,,
C[C@]12CCC(=O)C=C1CC[C@@H]1[C@@H]2[C@@H](O)C[C@@]2(C)[C@H]1CC[C@]2(O)C(=O)CO [HYDROCORTISONE],,,35,
CC(C(=O)O)c1ccc(N2CCCCC2)cc1 (stereo unspecified),800,,68,
O=C(NCCc1ccc(N2CCCCC2)cc1)C(F)(F)F,1600,60,,
O=C(O)Cc1ccc(N2CCCCC2)c(Cl)c1,800,43,,
CC(C(=O)O)c1ccc(N2CCCCC2)c(Cl)c1 (stereo unspecified),1200,53,,
Cl.NCCc1ccc(N2CCCCC2)c(Cl)c1,800,,,inhibition in vivo at 100 mg/kg [4]: 58%
CC(CN)c1ccc(N2CCCCC2)cc1.Cl (stereo unspecified),600,,57,Activity [5]: Toxic
NCCCCCCc1ccc(N2CCCCC2)cc1.O=C(O)CCC(=O)O,1200,57,,
CNCCc1ccc(N2CCCCC2)cc1.O=C(O)CCC(=O)O,600,,33,
NCCc1ccc(N2CCCCC2)cc1.O=C(O)O,800,,,inhibition (INH) [1]: 54%
NCCCCc1ccc(N2CCCCC2)c(Cl)c1.O=C(O)CCC(=O)O,1600,71,,
CC(C)(O)c1ccc(N2CCCCC2)cc1,600,,,inhibition ([3]; at 50 mg/kg): inactive

Structure (SMILES),LD50 [2] [mg/kg],inhibition in vivo at 100 mg/kg [1] [%],inhibition in vivo at 50 mg/kg [3] [%],also measured
CC(CN)c1cccc(N2CCCCC2)c1 (stereo unspecified),600,,,inhibition ([1]; at 100 mg/kg): inactive
CC(CN)c1ccc(N2CCCCC2)c(Cl)c1.Cl (stereo unspecified),600,,39,
CN(CCc1ccc(N2CCCCC2)cc1)C(=O)C(F)(F)F.Cl,1600,38,,
CC(C)c1ccc(N2CCCCC2)cc1.Cl,1200,,30,
CCCCC1C(=O)N(c2ccccc2)N(c2ccccc2)C1=O [PHENYLBUTAZONE],,50,,
O=C(O)Cc1ccc(N2CCCCC2)cc1,800,51,,
c1cc(N2CCCCC2)ccc1CCN1CCCCC1,400,,46,
Cl.NCCc1cccc(N2CCCCC2)c1,600,,39,
OCCc1ccc(N2CCCCC2)cc1,1200,51,,
CC(C)(CN)c1ccc(N2CCCCC2)cc1.O=C(O)CCC(=O)O,400,,34,
Cl.[2H]C([2H])(N)C(C)c1ccc(N2CCCCC2)cc1 (stereo unspecified),600,,47,
CC(CNC(=O)C(F)(F)F)c1ccc(N2CCCCC2)cc1 (stereo unspecified),600,,32,
O=C(Cc1ccc(N2CCCCC2)cc1)NCCc1ccc(N2CCCCC2)cc1,1600,22,,
NCCCCc1ccc(N2CCCCC2)cc1.O=C(O)O,600,54,,
CC(CN(C)C)c1ccc(N2CCCCC2)cc1.Cl (stereo unspecified),600,70,,
